Laboratory results published in publication PMC9488007 (Environmental Science and Ecotechnology, 2020).
Values after ≈ are worked out from the molar mass of the structure shown. Values joined by “and” are separate entries in the source; they are usually repeats but may differ in a detail not shown here. Identical values can stand only once. Like-named read-outs stand apart in the source and are kept apart here.

Legend:
[1] = Desorption kinetics of bisphenols from bisphenol-attached PVC microplastics; format: physicochemical
Method in brief: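 Bisphenol-loaded PVC from the adsorption step was placed in water or simulated intestinal fluid (NaCl 0.12 M, Na2CO3 0.02 M, sodium taurocholate 15.5 mM) in sealed 1 L glass bottles. Bottles were agitated rotationally at 200 rpm in an oil bath. Bisphenol was measured in filtered supernatant at intervals from 0 to 75 h. Run in triplicate.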

Desorption isotherms = format: physicochemical
[2] = Adsorption of bisphenols onto PVC microplastics; format: physicochemical; conditions: 1.5 g PVC microplastics in 1 L, 48 h, room temperature
Method in brief: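 Each bisphenol was dissolved in ethanol, then diluted in a 1 L glass bottle to initial concentrations of 0 to 1.0 mg L-1. PVC microplastics were added, and bottles were shaken at 200 rpm until adsorption equilibrium. Supernatants were filtered through a glass microfiber filter before bisphenol quantification. Run in triplicate.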

[3] = system: grass carp hepatocyte cell line, L8824; assay: cells; format: cell-based; conditions: for Cytotoxicity (proliferation reduction), L8824: high concentration (2 mg L^−1)
[4] = system: human breast adenocarcinoma cells, MCF-7; assay: cells; format: cell-based; conditions: for Cytotoxicity (proliferation reduction), MCF-7: high concentration (2 mg L^−1)
[5] = Physicochemical properties of the five bisphenols; conditions: calculated from log Kow and pKa
[6] = water, ref Wu et al.^3; cited from earlier work
[7] = calculated for concentration desorbed in warm-I
[8] = calculated for concentration desorbed in water
[9] = Hepatocyte, 72 h, read-out: IC50 to L8824, 72 h exposure, 291 K, MTT
[10] = Homo sapiens, MCF7, 72 h, read-out: IC50 to MCF-7, 72 h exposure, 311 K, MTT
[11] = read-out: IC50 to MCF-7, 72 h exposure, 311 K, MTT
[12] = read-out: IC50 to L8824, 72 h exposure, 291 K, MTT

CC(C)(c1ccc(O)cc1)c1ccc(O)cc1 [BPA, bisphenol A]
Fslow, slow fraction ([1]; cold-I, pH 7.5, 291 K): 0.395±0.003 | Fvs, very slow fraction ([1]; cold-I, pH 7.5, 291 K): 0.043±0.005 | krap, rapid desorption rate constant ([1]; cold-I, pH 7.5, 291 K): 0.809±0.302 10^-2 h^-1 | kslow, slow desorption rate constant ([1]; cold-I, pH 7.5, 291 K): 10.90±0.407 10^-4 h^-1 | kvs, very slow desorption rate constant ([1]; cold-I, pH 7.5, 291 K): 9.442±0.716 10^-5 h^-1 | Fslow, slow fraction ([1]; warm-I, pH 6.5, 311 K): 0.303±0.046 | Fvs, very slow fraction ([1]; warm-I, pH 6.5, 311 K): 0.019±0.003 | krap, rapid desorption rate constant ([1]; warm-I, pH 6.5, 311 K): 2.163±0.456 10^-2 h^-1 | kslow, slow desorption rate constant ([1]; warm-I, pH 6.5, 311 K): 11.40±0.898 10^-4 h^-1 | kvs, very slow desorption rate constant ([1]; warm-I, pH 6.5, 311 K): 9.069±0.647 10^-5 h^-1 | Fslow, slow fraction ([1]; water, pH 7.0, 291 K): 0.284±0.004 | Fvs, very slow fraction ([1]; water, pH 7.0, 291 K): 0.076±0.004 | krap, rapid desorption rate constant ([1]; water, pH 7.0, 291 K): 0.746±0.206 10^-2 h^-1 | kslow, slow desorption rate constant ([1]; water, pH 7.0, 291 K): 5.979±0.555 10^-4 h^-1 | kvs, very slow desorption rate constant ([1]; water, pH 7.0, 291 K): 6.997±0.788 10^-5 h^-1 | HI, hysteresis index (Desorption isotherms; warm-I): <0 | kFd, Freundlich constant for desorption (Desorption isotherms; warm-I (Table 2)): 0.398 mg^−1/n·L^−1/n·g^−1 | n, surface heterogeneity constant (desorption) (Desorption isotherms; warm-I (Table 2)): 1.218 | HI, hysteresis index (Desorption isotherms; water): 0.289 | kFd, Freundlich constant for desorption (Desorption isotherms; water (Table 2)): 1.033 mg^−1/n·L^−1/n·g^−1 | n, surface heterogeneity constant (desorption) (Desorption isotherms; water (Table 2)): 1.512 | amount of bisphenol adsorbed on the PVC [2]: 0.19 mg/g | IC50 ([3]; Hepatocyte, 72 h, read-out: IC50 to L8824): 16.2 µM and 3.7 µg/mL | Cytotoxicity (proliferation reduction), L8824 [3, 7]: 29.75% | Cytotoxicity (proliferation reduction), L8824 [3, 8]: 20.08% | IC50 ([4]; Homo sapiens, MCF7, 72 h, read-out: IC50 to MCF-7): 36.9 µM and 8.42 µg/mL | Cytotoxicity (proliferation reduction), MCF-7 [4, 7]: 21.75% | Cytotoxicity (proliferation reduction), MCF-7 [4, 8]: 12.36% | log Dow [5]: 3.32 | kFa, Freundlich constant for adsorption [6]: 0.801 mg^−1/n·L^−1/n·g^−1 | n, surface heterogeneity constant (adsorption) [6]: 1.21

Oc1ccc(C(c2ccc(O)cc2)(C(F)(F)F)C(F)(F)F)cc1 [BPAF, bisphenol AF]
Fslow, slow fraction ([1]; cold-I, pH 7.5, 291 K): 0.409±0.002 | Fvs, very slow fraction ([1]; cold-I, pH 7.5, 291 K): 0.003±0.001 | krap, rapid desorption rate constant ([1]; cold-I, pH 7.5, 291 K): 1.007±0.318 10^-2 h^-1 | kslow, slow desorption rate constant ([1]; cold-I, pH 7.5, 291 K): 9.957±0.755 10^-4 h^-1 | kvs, very slow desorption rate constant ([1]; cold-I, pH 7.5, 291 K): <0.01 10^-5 h^-1 | Fslow, slow fraction ([1]; warm-I, pH 6.5, 311 K): 0.315±0.007 | Fvs, very slow fraction ([1]; warm-I, pH 6.5, 311 K): <0.001 | krap, rapid desorption rate constant ([1]; warm-I, pH 6.5, 311 K): 2.609±0.521 10^-2 h^-1 | kslow, slow desorption rate constant ([1]; warm-I, pH 6.5, 311 K): 13.80±2.684 10^-4 h^-1 | kvs, very slow desorption rate constant ([1]; warm-I, pH 6.5, 311 K): <0.01 10^-5 h^-1 | Fslow, slow fraction ([1]; water, pH 7.0, 291 K): 0.272±0.010 | Fvs, very slow fraction ([1]; water, pH 7.0, 291 K): 0.068±0.002 | krap, rapid desorption rate constant ([1]; water, pH 7.0, 291 K): 0.794±0.230 10^-2 h^-1 | kslow, slow desorption rate constant ([1]; water, pH 7.0, 291 K): 5.983±0.498 10^-4 h^-1 | kvs, very slow desorption rate constant ([1]; water, pH 7.0, 291 K): 6.314±0.606 10^-5 h^-1 | HI, hysteresis index (Desorption isotherms; warm-I): <0 | kFd, Freundlich constant for desorption (Desorption isotherms; warm-I (Table 2)): 0.465 mg^−1/n·L^−1/n·g^−1 | n, surface heterogeneity constant (desorption) (Desorption isotherms; warm-I (Table 2)): 1.154 | HI, hysteresis index (Desorption isotherms; water): 0.326 | kFd, Freundlich constant for desorption (Desorption isotherms; water (Table 2)): 1.933 mg^−1/n·L^−1/n·g^−1 | n, surface heterogeneity constant (desorption) (Desorption isotherms; water (Table 2)): 1.155 | amount of bisphenol adsorbed on the PVC [2]: 0.24 mg/g | IC50 [3, 9]: 1.15 ± 0.18 µg/mL | Cytotoxicity (proliferation reduction), L8824 [3, 7]: 46.31% | Cytotoxicity (proliferation reduction), L8824 [3, 8]: 32.70% | IC50 [4, 10]: 2.65 ± 1.34 µg/mL | Cytotoxicity (proliferation reduction), MCF-7 [4, 7]: 36.87% | Cytotoxicity (proliferation reduction), MCF-7 [4, 8]: 24.19% | IC50 [4, 11]: 7.87 ± 3.98 µM | kFa, Freundlich constant for adsorption [6]: 1.458 mg^−1/n·L^−1/n·g^−1 | n, surface heterogeneity constant (adsorption) [6]: 1.14

CCC(C)(c1ccc(O)cc1)c1ccc(O)cc1 [BPB, bisphenol B]
Fslow, slow fraction ([1]; cold-I, pH 7.5, 291 K): 0.456±0.005 | Fvs, very slow fraction ([1]; cold-I, pH 7.5, 291 K): 0.059±0.001 | krap, rapid desorption rate constant ([1]; cold-I, pH 7.5, 291 K): 0.864±0.209 10^-2 h^-1 | kslow, slow desorption rate constant ([1]; cold-I, pH 7.5, 291 K): 10.80±0.737 10^-4 h^-1 | kvs, very slow desorption rate constant ([1]; cold-I, pH 7.5, 291 K): 7.718±0.488 10^-5 h^-1 | Fslow, slow fraction ([1]; warm-I, pH 6.5, 311 K): 0.308±0.003 | Fvs, very slow fraction ([1]; warm-I, pH 6.5, 311 K): 0.010±0.001 | krap, rapid desorption rate constant ([1]; warm-I, pH 6.5, 311 K): 2.479±0.452 10^-2 h^-1 | kslow, slow desorption rate constant ([1]; warm-I, pH 6.5, 311 K): 18.90±2.818 10^-4 h^-1 | kvs, very slow desorption rate constant ([1]; warm-I, pH 6.5, 311 K): <0.01 10^-5 h^-1 | Fslow, slow fraction ([1]; water, pH 7.0, 291 K): 0.293±0.006 | Fvs, very slow fraction ([1]; water, pH 7.0, 291 K): 0.046±0.002 | krap, rapid desorption rate constant ([1]; water, pH 7.0, 291 K): 0.777±0.285 10^-2 h^-1 | kslow, slow desorption rate constant ([1]; water, pH 7.0, 291 K): 6.751±0.274 10^-4 h^-1 | kvs, very slow desorption rate constant ([1]; water, pH 7.0, 291 K): 6.992±0.534 10^-5 h^-1 | HI, hysteresis index (Desorption isotherms; warm-I): <0 | kFd, Freundlich constant for desorption (Desorption isotherms; warm-I (Table 2)): 0.428 mg^−1/n·L^−1/n·g^−1 | n, surface heterogeneity constant (desorption) (Desorption isotherms; warm-I (Table 2)): 1.179 | HI, hysteresis index (Desorption isotherms; water): 0.304 | kFd, Freundlich constant for desorption (Desorption isotherms; water (Table 2)): 1.542 mg^−1/n·L^−1/n·g^−1 | n, surface heterogeneity constant (desorption) (Desorption isotherms; water (Table 2)): 1.237 | amount of bisphenol adsorbed on the PVC [2]: 0.23 mg/g | IC50 [3, 9]: 2.34 ± 0.23 µg/mL | Cytotoxicity (proliferation reduction), L8824 [3, 7]: 36.95% | Cytotoxicity (proliferation reduction), L8824 [3, 8]: 26.25% | IC50 [3, 12]: 9.67 ± 0.92 µM | IC50 [4, 10]: 21.6 µM and 5.25 µg/mL | Cytotoxicity (proliferation reduction), MCF-7 [4, 7]: 29.53% | Cytotoxicity (proliferation reduction), MCF-7 [4, 8]: 18.79% | kFa, Freundlich constant for adsorption [6]: 1.182 mg^−1/n·L^−1/n·g^−1 | n, surface heterogeneity constant (adsorption) [6]: 1.16

O=S(=O)(c1ccc(O)cc1)c1ccc(O)cc1 [BPS, bisphenol S]
Fslow, slow fraction ([1]; cold-I, pH 7.5, 291 K): 0.383±0.001 | Fvs, very slow fraction ([1]; cold-I, pH 7.5, 291 K): 0.085±0.002 | krap, rapid desorption rate constant ([1]; cold-I, pH 7.5, 291 K): 0.587±0.228 10^-2 h^-1 | kslow, slow desorption rate constant ([1]; cold-I, pH 7.5, 291 K): 7.612±0.336 10^-4 h^-1 | kvs, very slow desorption rate constant ([1]; cold-I, pH 7.5, 291 K): 12.03±0.685 10^-5 h^-1 | Fslow, slow fraction ([1]; warm-I, pH 6.5, 311 K): 0.325±0.005 | Fvs, very slow fraction ([1]; warm-I, pH 6.5, 311 K): <0.001 | krap, rapid desorption rate constant ([1]; warm-I, pH 6.5, 311 K): 1.497±0.391 10^-2 h^-1 | kslow, slow desorption rate constant ([1]; warm-I, pH 6.5, 311 K): 10.00±1.191 10^-4 h^-1 | kvs, very slow desorption rate constant ([1]; warm-I, pH 6.5, 311 K): 11.338±0.322 10^-5 h^-1 | Fslow, slow fraction ([1]; water, pH 7.0, 291 K): 0.410±0.007 | Fvs, very slow fraction ([1]; water, pH 7.0, 291 K): 0.028±0.002 | krap, rapid desorption rate constant ([1]; water, pH 7.0, 291 K): 0.580±0.174 10^-2 h^-1 | kslow, slow desorption rate constant ([1]; water, pH 7.0, 291 K): 6.789±0.198 10^-4 h^-1 | kvs, very slow desorption rate constant ([1]; water, pH 7.0, 291 K): <0.01 10^-5 h^-1 | kFd, Freundlich constant for desorption (Desorption isotherms; warm-I (Table 2)): 0.341 mg^−1/n·L^−1/n·g^−1 | n, surface heterogeneity constant (desorption) (Desorption isotherms; warm-I (Table 2)): 1.207 | kFd, Freundlich constant for desorption (Desorption isotherms; water (Table 2)): 0.602 mg^−1/n·L^−1/n·g^−1 | amount of bisphenol adsorbed on the PVC [2]: 0.15 mg/g | IC50 to L8824 ([3]; 72 h exposure, 291 K, MTT): 8.98 ± 1.51 µg/mL (≈ 35.9 µM) | IC50 [3, 12]: 35.9 ± 6.01 µM | IC50 to MCF-7 ([4]; 72 h exposure, 311 K, MTT): 14.50 ± 1.95 µg/mL (≈ 57.9 µM) | IC50 [4, 11]: 57.9 ± 7.76 µM | kFa, Freundlich constant for adsorption [6]: 0.503 mg^−1/n·L^−1/n·g^−1 | n, surface heterogeneity constant (adsorption) [6]: 1.15
